Results published in ChEMBL document CHEMBL1132435 (J Med Chem, 1999).
Where a SMILES comes first, the peptide text is derived from it. [ ]: non-standard residue; d: D form. The star is where a group is joined. X1 = COc1ccc(C[C@@H](CN[C@@H](CCCNC(=N)N)C(=O)O)N*)cc1; Hyp = O=C(O)[C@@H]1C[C@@H](O)CN1; 2Thi = N[C@@H](Cc1cccs1)C(=O)O

Tests used:
B2 bradykinin receptor [1] = target: T1, B2 bradykinin receptor (Homo sapiens, UniProt P30411); experiment: Binding affinity against human cloned Bradykinin receptor B2 expressed in CHO cells using [3H]-bradykinin as radioligand; format: cell-based
T1 sequence (P30411 whole entry): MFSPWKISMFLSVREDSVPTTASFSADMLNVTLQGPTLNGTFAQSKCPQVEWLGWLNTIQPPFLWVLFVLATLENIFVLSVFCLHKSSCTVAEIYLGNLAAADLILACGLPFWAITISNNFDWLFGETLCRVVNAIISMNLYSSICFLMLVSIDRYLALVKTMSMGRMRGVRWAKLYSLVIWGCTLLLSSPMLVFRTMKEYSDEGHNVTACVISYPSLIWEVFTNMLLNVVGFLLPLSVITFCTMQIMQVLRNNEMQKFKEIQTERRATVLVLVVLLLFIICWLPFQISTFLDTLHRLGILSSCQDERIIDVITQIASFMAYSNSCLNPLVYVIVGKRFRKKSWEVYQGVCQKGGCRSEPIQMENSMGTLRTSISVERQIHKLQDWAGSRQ
In short: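 Membranes of stably transfected CHO cells (human or rat B2 receptor), prepared in 20 mM TES pH 6.8 with 1 mM 1,10-phenanthroline, 140 µg/mL bacitracin and 0.1% BSA, spun at 40 000g. Filtration on PEI-soaked GF/B filters.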

B1 bradykinin receptor = target: T2, B1 bradykinin receptor (Homo sapiens, UniProt P46663); experiment: Binding affinity against human cloned Bradykinin receptor B1 expressed in HEK 293 cells using [3H]des-Arg10-[Leu9]-kallidin as radioligand
T2 sequence (P46663 whole entry): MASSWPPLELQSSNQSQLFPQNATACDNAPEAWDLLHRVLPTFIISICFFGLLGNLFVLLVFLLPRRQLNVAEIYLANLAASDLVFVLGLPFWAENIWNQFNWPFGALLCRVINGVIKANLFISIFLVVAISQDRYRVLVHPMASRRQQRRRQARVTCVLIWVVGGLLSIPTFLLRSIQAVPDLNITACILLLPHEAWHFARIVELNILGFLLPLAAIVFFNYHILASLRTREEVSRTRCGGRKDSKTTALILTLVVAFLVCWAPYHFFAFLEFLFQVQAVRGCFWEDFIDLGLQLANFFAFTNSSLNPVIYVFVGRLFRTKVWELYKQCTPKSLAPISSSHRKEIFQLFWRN

B2 bradykinin receptor [2] = target: T3, B2 bradykinin receptor (Rattus norvegicus, UniProt P25023); experiment: Binding affinity against rat bradykinin B2 receptors expressed in CHO cells using [3H]bradykinin as radioligand; format: cell-based
T3 sequence (P25023 whole entry): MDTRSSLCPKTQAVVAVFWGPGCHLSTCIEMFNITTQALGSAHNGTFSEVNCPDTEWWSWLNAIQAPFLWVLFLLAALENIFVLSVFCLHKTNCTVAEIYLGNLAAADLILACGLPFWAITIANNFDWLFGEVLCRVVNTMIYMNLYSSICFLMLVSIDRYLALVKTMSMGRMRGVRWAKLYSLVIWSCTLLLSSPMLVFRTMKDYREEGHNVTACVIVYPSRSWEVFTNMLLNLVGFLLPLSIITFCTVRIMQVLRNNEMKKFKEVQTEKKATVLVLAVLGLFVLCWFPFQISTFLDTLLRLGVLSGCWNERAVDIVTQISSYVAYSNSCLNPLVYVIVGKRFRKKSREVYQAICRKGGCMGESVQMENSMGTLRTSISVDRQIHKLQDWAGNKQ
In short: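 Membranes of stably transfected CHO cells (human or rat B2 receptor), prepared in 20 mM TES pH 6.8 with 1 mM 1,10-phenanthroline, 140 µg/mL bacitracin and 0.1% BSA, spun at 40 000g. […] Filtration on PEI-soaked GF/B filters. Ki, means ± SEM (n = 3 or 4).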

Homo sapiens [3] = species on record: Homo sapiens; experiment: (§1) Agonistic activity on human umbilical vein(HUV) in presence of inhibitors; format: functional
In short: (§2)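 Human umbilical vein segments; cumulative concentration-response to agonist measured as contraction, run with or without protease inhibitors. Maximal contraction of each segment obtained after washout with U46619 (1 μM).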

Rattus norvegicus [4] = species on record: Rattus norvegicus; experiment: (§3) Agonistic activity on rat uterus(RUT) in presence of inhibitors; format: functional
In short: (§4)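 Uterus from female Sprague–Dawley rats (250-300 g) pretreated with diethylstilbestrol 0.1 mg/kg s.c. 18 h before CO2 kill. Tissue placed in Jalon solution (mM: NaCl 154, KCl 5.6, NaHCO3 1.7, MgCl2 1.4, glucose 5.5, CaCl2 0.3). One cumulative concentration-response curve per segment, run with or without protease inhibitors. Maximum per segment taken with angiotensin II (3 μM). Means ± SEM, n = 5; pD2.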

Rattus norvegicus [5] = species on record: Rattus norvegicus; experiment: Agonistic activity on rat uterus(RUT) in absence of inhibitors; format: functional; in short: as §4
Homo sapiens [6] = species on record: Homo sapiens; experiment: Agonistic activity on human umbilical vein(HUV) in absence of inhibitors; format: functional; in short: as §2
Homo sapiens [7] = species on record: Homo sapiens; experiment: as §1; format: functional, organism-based; details: read-out: pA2 (converted); in short: as §2
Rattus norvegicus [8] = species on record: Rattus norvegicus; experiment: as §3; format: functional, organism-based; details: read-out: pA2 (converted); in short: as §4
B2 bradykinin receptor [9] = target: T3, B2 bradykinin receptor; experiment: Binding affinity against rat Bradykinin receptor B2 expressed in CHO cells using [3H]-bradykinin as radioligand; format: cell-based
In short: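 Competition binding on membranes from stably transfected CHO cells. Cells were scraped into 20 mM TES pH 6.8 with 1 mM 1,10-phenanthroline, 140 µg/mL bacitracine and 0.1% BSA, and membranes were pelleted at 40 000g for 15 min. […] Bound label was collected by filtration on PEI-presoaked GF/B filters and counted by scintillation. n = 3 or 4.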

Compound	Ki (B2 bradykinin receptor [1]) [nM]	Ki (B1 bradykinin receptor) [nM]	pD2 (Homo sapiens [3])	pD2 (Homo sapiens [6])	further results
N=C(N)NCCC[C@@H](N)C(=O)N[C@@H](CCCNC(=N)N)C(=O)N1CCC[C@H]1C(=O)N1CC(O)C[C@H]1C(=O)NCC(=O)N[C@@H](Cc1cccs1)C(=O)N[C@@H](CO)C(=O)N[C@H]1CSc2ccccc2N(CC(=O)N[C@@H](CCCNC(=N)N)C(=O)O)C1=O (stereo partly specified)	162	> 10000	–	–	–
NC(N)=NCCC[C@@H](N)C(=O)N[C@@H](CCCN=C(N)N)C(=O)N1CCC[C@H]1C(=O)N1CC(O)C[C@H]1C(=O)NCC(=O)N[C@@H](Cc1cccs1)C(=O)N[C@@H](CO)C(=O)N[C@@H]1CSc2ccccc2N(CC(=O)N[C@@H](CCCN=C(N)N)C(=O)O)C1=O (stereo partly specified)	0.7	> 10000	6.8	6.7	Ki (B2 bradykinin receptor [2]): 6 nM; pD2 (Rattus norvegicus [4]): 7.5; pD2 (Rattus norvegicus [5]): 7.2
N=C(N)NCCC[C@H](NC(=O)CN1C(=O)[C@H](NC(=O)[C@H](CO)NC(=O)[C@H](Cc2ccccc2)NC(=O)CNC(=O)[C@@H]2CCCN2C(=O)[C@@H]2CCCN2C(=O)[C@@H](N)CCCNC(=N)N)CSc2ccccc21)C(=O)O	–	> 10000	–	–	–
NC(N)=NCCC[C@@H](N)C(=O)N[C@@H](CCCN=C(N)N)C(=O)N1CCC[C@H]1C(=O)N1C[C@H](O)C[C@H]1C(=O)NCC(=O)N[C@@H](Cc1cccs1)C(=O)N[C@@H](CO)C(=O)N1Cc2ccccc2C[C@@H]1C(=O)N1[C@H](C(=O)N[C@@H](CCCN=C(N)N)C(=O)O)C[C@@H]2CCCC[C@@H]21 [ICATIBANT]	–	–	–	–	Ki (B2 bradykinin receptor [2]): 0.077 nM; Kb (Homo sapiens [7]): 6.61 nM; Kb (Rattus norvegicus [8]): 1.15 nM
COc1ccc(C[C@@H](CN[C@@H](CCCNC(=N)N)C(=O)O)NC(=O)[C@@H]2CCCN2C(=O)[C@H](CO)NC(=O)[C@H](Cc2cccs2)NC(=O)CNC(=O)[C@@H]2C[C@@H](O)CN2C(=O)[C@@H]2CCCN2C(=O)[C@@H](N)CCCNC(=N)N)cc1 [LABRADIMIL] (H-RP[Hyp]G[2Thi]SP-X1)	19	–	7.1	6.9	–
H-RPPGFSPFR-OH [BRADYKININ] [listing 1 of 2 here]	–	–	7.9	7.4	pD2 (Rattus norvegicus [4]): 8.3; pD2 (Rattus norvegicus [5]): 7.33
H-RPPGFSPFR-OH [BRADYKININ] [listing 2 of 2 here]	–	–	–	–	Ki (B2 bradykinin receptor [9]): 0.46 nM
